Screening data from PubChem.
OXTR ag = human OXTR agonism. activation, % at 3 µM. P30559. CHO-OTR cells, Fluo-8 calcium fluorescence; normalized: DMSO 0%, oxytocin 100%. 0.32% of 320,000 active. AID 2435;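 active = activation above the mean of all tested compounds plus 3 SD, cutoff set per screening run, cut at about 20% in these data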;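 also: peak over basal fluorescence ratio from a 100 s FLIPR kinetic read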
V1aR counter = counter-screen for oxytocin receptor agonists: human V1a receptor agonists; P37288; CHO-V1R cells, Fluo-8 calcium fluorescence, agonist mode; 0% DMSO, 100% 3 nM vasopressin; activation, % at 3 µM; 0.25% of 320,000 active; AID 2797;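 active = activation above the mean activation of all tested compounds plus 3 SD, per screening run, cut at about 20% in these data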;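 also: signal is peak over basal fluorescence ratio across a 100 second FLIPR read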
TRPML3 ag = human mucolipin-3 channel agonism | HEK293 TRPML3-YFP, Fluo-8 calcium fluorescence; 100% = the carbachol control signal | activation, % at 3 µM | 0.29% of 220,000 active | AID 1448;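 active = activation above its plate's cutoff, the mean activation of the plate's test wells plus 3 SD, cut at about 12% in these data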;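 also: 0% = DMSO only wells and 100% = carbachol wells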
Target sequence (Q8TDD5 whole entry, looked up): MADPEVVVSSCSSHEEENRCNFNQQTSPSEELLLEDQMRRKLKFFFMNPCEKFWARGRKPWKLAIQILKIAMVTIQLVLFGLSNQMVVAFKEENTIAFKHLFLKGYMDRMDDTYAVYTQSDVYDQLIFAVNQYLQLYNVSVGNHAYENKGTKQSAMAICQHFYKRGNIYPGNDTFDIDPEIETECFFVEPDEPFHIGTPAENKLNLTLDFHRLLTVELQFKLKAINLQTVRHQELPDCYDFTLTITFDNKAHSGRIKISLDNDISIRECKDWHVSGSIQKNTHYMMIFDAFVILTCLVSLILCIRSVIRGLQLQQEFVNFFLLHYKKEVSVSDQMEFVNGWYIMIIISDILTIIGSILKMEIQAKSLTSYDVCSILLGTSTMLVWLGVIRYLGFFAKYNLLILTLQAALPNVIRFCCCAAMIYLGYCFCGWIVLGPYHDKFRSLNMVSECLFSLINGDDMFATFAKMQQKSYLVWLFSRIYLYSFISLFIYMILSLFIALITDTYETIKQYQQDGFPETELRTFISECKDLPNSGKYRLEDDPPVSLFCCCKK
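Test system – HEK293 line with stable expression of human TRPML3-YFP channel · Control set – carbachol 87 µM final as high control (100%), DMSO as low control (0%) · Signal – Fluo-8 calcium dye fluorescence, ex 470-495, em 515-575 nm · Incubation – 1-h 37 °C dye load, 5-s basal, 120-s post-compound reads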
OXTR potentiate = potentiators of human oxytocin receptor | activation, % at 3 µM | 0.061% of 320,000 active | CHO-OTR cells, Fluo-8 calcium fluorescence, potentiator mode; 0% = oxytocin EC15, 100% = EC100 | AID 2445;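 active = activation above that plate's cutoff, the mean activation of tested compounds plus 3 SD, cut at about 6.6% in these data, passing the limit was not always enough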;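 also: 100% uses oxytocin at 75 nM as the full agonist control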
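Assay system: CHO cell line stably expressing human OTR. Reagent: EC15 oxytocin agonist. Dosing: single dose, 3.0 µM nominal final compound concentration. Timing: compound 6 min at room temperature before oxytocin, 100 s read. Signal: kinetic Fluo-8 calcium fluorescence. Controls: oxytocin EC15 low and EC100 high.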
TRPN1 ag = zebrafish TRPN1 (NompC) channel agonism; HEK293 zebrafish TRPN1-YFP, Fluo-8 calcium fluorescence; 100% = response to 87 µM carbachol; activation, % at 3 µM; 0.18% of 220,000 active;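 active = activation above its plate's cutoff, the mean activation of test wells on that plate plus 3 SD, cut at about 19% in these data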;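 also: 0% = DMSO alone and 100% = 87 µM carbachol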
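Assay system: Zebrafish TRPN1-YFP in HEK293 cells | Incubation: Dye loading 1 h at 37 °C, then 30 min room temperature | Measured by: Kinetic Fluo-8 fluorescence, ex 470-495, em 515-575 nm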
TRPN1 counter = counter-screen for TRPML3 agonists: agonists of zebrafish TRPN1 channel. AID 1525. shares compounds with TRPML3 ag. activation, % at 3 µM. HEK293 zebrafish TRPN1-YFP, Fluo-8 calcium fluorescence; scaled: carbachol wells 100%, DMSO wells 0%. 10% of 310 active;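 active = mean activation over replicates above a set limit taken from the earlier TRPN1 channel primary screen, cut at about 19% in these data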;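 also: 100% = carbachol and 0% = 0.3% DMSO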
TRPML3 ag conf = human TRPML3 agonism, confirmation. shares compounds with TRPML3 ag. HEK293 TRPML3-YFP, Fluo-8 calcium fluorescence; 100% set by carbachol, 0% by DMSO. activation, % at 3 µM. 80% of 310 active;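 active = activation above a set limit derived from the earlier primary screen, cut at about 12% in these data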
Starred values were filed as active, the others as inactive; x = no result shown. Only some compounds are listed: those with a hit (about 0.55% of all), similar ones and a draw of the others.

SMILES	OXTR ag	V1aR counter	TRPML3 ag	OXTR potentiate	TRPN1 ag	TRPN1 counter	TRPML3 ag conf
COc1cc([N+](=O)[O-])cc(/C=N/NC(=O)C(C)Nc2ccccc2C)c1O (configuration not stated)	-3	-1	-1	-2	-2	x	x
COc1cc(C(=O)NNC(=S)NC(=O)c2ccc(Cl)cc2)cc(OC)c1OC	37*	34*	13*	-13	6	44*	36*
CN(C)S(=O)(=O)NC(=O)C1=C(N2CCCC2)COC1=O	1	1	x	-2	x	x	x
COc1ccc(NC(=O)CSc2nc(N)c(NC(=O)c3ccccc3F)c(=O)[nH]2)cc1	0	0	x	-4	x	x	x
O=S(=O)(NC1CCCCC1N1CCOCC1)c1ccc(Cl)cc1 (configuration not stated)	0	1	129*	-1	0	5	151*
CCCCC/C=C\C/C=C\C/C=C\C/C=C\CCCC(=O)O	-1	-1	x	9.6*	x	x	x
N#CC1=C(SCC(N)=O)NC2=C(C(=O)c3ccccc32)C1c1ccc(Cl)cc1 (configuration not stated)	1	-1	0	-6	2	x	x
O=C(Nc1ccncc1)Nc1ccc(F)c(Cl)c1	7	5	12*	-15	7	10	9
O=[N+]([O-])c1ccc(-c2nn(-c3ccccc3)cc2/C=N/n2c(-c3ccncc3)n[nH]c2=S)cc1	1	0	1	-6	1	x	x
Cc1ccc(S(=O)(=O)N(C)c2ccc(OCC(=O)Nc3nnc(C4CC4)s3)cc2)cc1	x	x	44*	x	0	1	53*
CC1=CC(C)(C)N(C(=O)CN2C(=O)c3ccccc3C2=O)c2ccccc21	-2	-1	67*	0	-1	2	92*
O=C(NC(NC(=S)Nc1ccc(Cl)cc1)C(Cl)(Cl)Cl)c1ccco1 (configuration not stated)	7	11	0	-13	0	x	x
Cc1ccc(Cl)cc1N1CCN(S(=O)(=O)N2CCCCC2)CC1	-2	0	30*	-13	-1	-2	111*
CC(C)Cc1ccc([C@H](C)C(=O)O)cc1	1	0	x	-8	x	x	x
CCC(=O)Nc1cc(C(=O)O)ccc1Sc1ccc(Cl)cc1	2	1	0	0	-1	x	x
O=C(NC(=S)NNC(=O)c1cccs1)c1ccc(Br)o1	13	16	12*	-9	2	18	22*
Cc1ccc(NC(=O)c2cnc(N3CCN(c4ccccn4)CC3)c3ccccc23)c(Br)c1	-1	11	25*	-11	3	4	48*
CC1CC(C)(C)N(C(=O)CN2C(=O)c3ccccc3C2=O)c2ccccc21 (configuration not stated)	-2	-1	210*	-15	4	97*	205*
Cc1ccc(C2=CC(c3ccc(N(C)C)cc3)n3nnnc3N2)cc1 (configuration not stated)	7	10	18*	-7	15	2	0
Cc1cc(C)cc(N(CC(=O)N2CCOCC2)S(=O)(=O)c2ccccc2)c1	0	-1	35*	-15	1	0	46*
COc1ccc(C(=O)/C(C#N)=N/Nc2ccccc2[N+](=O)[O-])cc1	10	8	3	-4	5	x	x
O=C1c2cccc3c(N4CCCCC4)ccc(c23)C(=O)N1c1ccc(O)cc1	22*	23*	12*	-17	20*	x	x
Cc1cc(C)c(S(=O)(=O)N2CCCCC2)c(C)c1N(C)S(=O)(=O)c1ccccc1	0	0	55*	-6	1	x	x
CCOc1ccccc1N1CCN(S(=O)(=O)c2ccc(F)c(F)c2)CC1	-3	-2	1	-13	-1	x	x
NC(=O)c1cc2ccncc2c2ccccc12	1	0	1	-20	1	x	x
SMILES	OXTR ag	V1aR counter	TRPML3 ag	OXTR potentiate	TRPN1 ag	TRPN1 counter	TRPML3 ag conf
CC(=O)Nc1ccc(S(=O)(=O)NCC(=O)OCC(=O)N2CCCc3ccccc32)cc1	-2	0	1	-5	0	x	x
Cc1cc2nc3c(=O)[nH]c(=O)[nH]c3nc2c([N+](=O)[O-])c1N	x	x	12*	x	15	7	5
CCCC(=O)Oc1c(S(=O)(=O)c2ccc(C)cc2)c(C)nn1C(C)(C)C	0	0	26*	2	0	6	84*
COc1cc(/C=C2\SC(=Nc3ccccc3)NC2=O)cc(Cl)c1O	89*	70*	x	-11	x	x	x
Cc1onc(-c2ccccc2Cl)c1C(=O)Nc1cccc(-c2nc3ncccn3c2C)c1	0	0	12*	-3	5	8	13*
COc1ccc(N(CC(=O)N2CCCCC2)S(=O)(=O)c2ccccc2)c(OC)c1	0	0	71*	-9	1	2	121*
CCCOc1ccc(C(=O)NNC(=S)NC(C)=O)cc1	-2	-2	-2	-8	-3	x	x
C=CCn1c(SCCC)nc(O)cc1=O	48*	70*	28*	-12	1	2	0
O=S(=O)(c1ccc(F)c(Cl)c1)N1CCN(C/C=C/c2ccccc2)CC1	-1	-1	x	-10	x	x	x
CCSC1=N/C(=C\c2ccc3c(c2)OCO3)C(=O)S1	-2	0	1	-12	0	x	x
Cc1cc(CNC(=O)c2cccc(OC3CCN(S(=O)(=O)N(C)C)CC3)c2)on1	4	5	x	-13	x	x	x
O=C(NNC(=O)c1ccc[nH]1)c1cccc(C(F)(F)F)c1	-1	-1	x	-7	x	x	x
Cc1ccc(-c2nnc(NC(=O)Cc3ccc(F)cc3)o2)c(C)c1	0	0	x	-7	x	x	x
CCN1/C(=C/c2ccc3cc(C)ccc3[n+]2CC)Sc2cc(C)ccc21	x	x	13*	x	33*	x	x
Cc1ccc(NS(=O)(=O)c2ccc(C(=O)N3CCCC(C(F)(F)F)C3)cc2)cc1 (configuration not stated)	53*	49*	x	-26	x	x	x
COc1ccc2sc(-c3ccc(SC)cc3)c(-c3ccc(O)cc3)c2c1	1	0	x	-12	x	x	x
CNC(=O)c1[nH]cnc1C(=O)Nc1ccccc1	0	0	x	3	x	x	x
CCOC(=O)C1CCN(CCCSc2ccccc2)CC1	1	1	x	-6	x	x	x
COc1ccc(S(=O)(=O)N2CCCCCC2)cc1N(C)S(=O)(=O)c1ccccc1	0	4	70*	-11	2	2	74*
Cc1ccc2c(C)c(C(=O)NCCN3CCOC3=O)oc2c1C	1	1	x	10	x	x	x
CCCN1C(=O)S/C(=C\c2ccc(N3CCOCC3)o2)C1=O	2	7	1	4	0	x	x
